ChEMBL document CHEMBL1122553, “Tetrahydropyrrolo[1,2-a]quinoxalines and tetrahydropyrrolo[1,2-a]pyrido[3,2-a]pyrazines: vascular smooth muscle relaxants and antihypertensive agents” (1984)

tested on: Rattus norvegicus; experiment: Antihypertensive activity expressed as maximal change in systolic blood pressure (SBP) from pretreatment levels at either 1.5 or 4 hr after dosing; format: functional, Artery
Procedure, shortened: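 Male spontaneously hypertensive rats (Okamoto-Aoki, ~300-400 g), fasted at least 16 h, given a single oral 50 mg/kg dose by stomach tube; groups of four, with vehicle-only controls. Systolic pressure taken indirectly by tail plethysmography after 10 min warming at 38 °C, before dosing and at 1.5 and 4 h after. Reported as X ± SE.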

SMILES | Max SBP [mmHg]
COc1cccc(OC)c1CN1CC2CCCN2c2ccccc21 (centres undefined) | -5
COc1cccc(OC)c1CN1C(=O)C2CCCN2c2ccccc21 (centres undefined) | -19
COc1cccc(OC)c1CN1CC2CCCN2c2ncccc21 (centres undefined) | -6
c1ccc2c(c1)NCC1CCCN21 (centres undefined) | -17
O=C1C2CCCN2c2ccccc2N1Cc1ccccc1 (centres undefined) | -4
O=C1C2CCCN2c2ncccc2N1Cc1ccccc1 (centres undefined) | -39
CN(C)CCN1C(=O)C2CCCN2c2ncccc21 (centres undefined) | -22
COc1cccc(OC)c1C(=O)N1CC2CCCN2c2ccccc21 (centres undefined) | -13
O=C1Nc2ccccc2N2CCCC12 (centres undefined) | -26
O=C1C2CCCN2c2ncccc2N1Cc1ccncc1 (centres undefined) | -38
COc1cccc(OC)c1CN1C(=O)C2CCCN2c2ncccc21 (centres undefined) | -18
O=C1C2CCCN2c2ccccc2N1Cc1ccncc1 (centres undefined) | -2
COC(=O)C1=C(C)NC(C)=C(C(=O)OC)C1c1ccccc1[N+](=O)[O-] [NIFEDIPINE] | -68

species: Oryctolagus cuniculus; experiment: The vascular smooth muscle relaxant activity was expressed as percent relaxation of the developed isometric tension in potassium depolarized rabbit aortic smooth muscle; format: functional, Aorta
Procedure, shortened: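 Transverse thoracic aorta strips from female New Zealand albino rabbits in Krebs solution (95% O2/5% CO2, 37 °C), held at 4 g isometric tension and equilibrated 90 min. Strips were primed with high-K+ (100 mM) solution plus 2.5 mM CaCl2, rinsed, then recontracted. After 20 min of sustained contraction, drug was added at 10⁻⁵ M final. Tension 20 min later was compared with pre-drug tension and given as % relaxation.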

SMILES | Vascular relaxation [%]
COc1cccc(OC)c1CN1CC2CCCN2c2ccccc21 (centres undefined) | 13
COc1cccc(OC)c1CN1C(=O)C2CCCN2c2ccccc21 (centres undefined) | 30
COc1cccc(OC)c1CN1CC2CCCN2c2ncccc21 (centres undefined) | 54
c1ccc2c(c1)NCC1CCCN21 (centres undefined) | 0
O=C1C2CCCN2c2ncccc2N1Cc1ccccc1 (centres undefined) | 0
CN(C)CCN1C(=O)C2CCCN2c2ncccc21 (centres undefined) | 0
COc1cccc(OC)c1C(=O)N1CC2CCCN2c2ccccc21 (centres undefined) | 6
O=C1Nc2ccccc2N2CCCC12 (centres undefined) | 0
O=C1C2CCCN2c2ncccc2N1Cc1ccncc1 (centres undefined) | 0
COc1cccc(OC)c1CN1C(=O)C2CCCN2c2ncccc21 (centres undefined) | 5
COC(=O)C1=C(C)NC(C)=C(C(=O)OC)C1c1ccccc1[N+](=O)[O-] [NIFEDIPINE] | 75
